# Published values of several laboratories.
# Compare with care: the assays were run in different laboratories.
# Cell line: HepG2
# Effect on: cell growth or viability
SMILES,assay,conditions,quantity,value
CCOC(=O)c1ccc(-n2c(C)cc(/C=C/c3ccc(OC)cc3)c(C#N)c2=O)cc1,MTT,"25 µM, 24 h",viability,72.6%
O=C(CN1C(=O)/C(=C/c2cccc(Cl)c2)SC1=S)Nc1ccccc1,MTT,10 µM,inhibition,10%
COc1ccc(NC(=O)c2c(Nc3ccccc3)sc(C(=O)NN=Cc3ccc(OC)c(O)c3)c2NC(C)=O)cc1,SRB,"0.1 µM, 48 h",viability,63.7%
O=C(CN1C(=O)/C(=C/C2CC2)SC1=S)Nc1ccccc1,MTT,10 µM,inhibition,11%
CN(C)C/C=N/NC(=O)Nc1cc2c(Nc3ccc(F)c(Cl)c3)ncnc2cc1O[C@H]1CCOC1,MTT,72 h,IC50,3.08 µM
Cc1ccc(-c2cc(-c3ccc4oc(=O)cc(C)c4c3O)nc(N)n2)cc1,MTT,"128 µg/mL, 72 h",inhibition,27%
O=C(CN1C(=O)/C(=C/c2ccccc2O)SC1=S)Nc1ccccc1,MTT,10 µM,inhibition,26.4%
CCOC(=O)c1ccc(NC(=O)C2=C3C(=Nc4ccccc43)NC2=O)cc1,MTT,"100 µM, 24 h",viability,35.6%
COc1ccc(NC(=O)c2c(Nc3ccccc3)sc(C#N)c2NC(=O)CNc2ccc(Br)cc2)cc1,SRB,"0.1 µM, 48 h",viability,70.4%
CCOC(=O)c1ccc(-n2c(N)c(C#N)c(CC#N)c(C#N)c2=O)cc1,MTT,"25 µM, 24 h",viability,50.9%
COc1ccc(NC(=O)c2c(Nc3ccccc3)sc(C#N)c2NC(=O)CNc2ccc(Cl)cc2)cc1,SRB,"10 nM, 48 h",viability,86.1%
CSc1ccc(-c2nc3ccc(C)cc3[nH]2)cc1,MTT,48 h,IC50,> 100 µM
Cc1cc(=O)oc2ccc(-c3cc(-c4ccc(Cl)cc4)nc(N)n3)c(O)c12,MTT,"32 µg/mL, 72 h",inhibition,65%
COc1ccc(NC(=O)c2c(Nc3ccccc3)sc(C(=O)NN=Cc3ccc(C)cc3)c2NC(C)=O)cc1,SRB,"0.1 µM, 48 h",viability,89.2%
C=CCn1c(-c2ccc(Cl)cc2)nc2ccccc21,MTT,,IC50,58.9 µM
CC(C)(CO)Cn1nc(-c2ccc3nc(OCC(F)(F)F)ccc3c2)c2c(N)ncnc21,,,GI50,> 10 µM
CCOC(=O)c1ccc(N2C(N)=C(C#N)C3(C(=O)Nc4ccccc43)C(C#N)=C2O)cc1 (centres unmarked),MTT,"25 µM, 24 h",viability,23.5%
COc1ccc(C=NNC(=O)c2sc(Nc3ccccc3)c(C(=O)Nc3ccc(OC)cc3)c2NC(C)=O)cc1,SRB,"100 µM, 48 h",viability,49.2%
CCn1cc(-c2nc(C)no2)c(=O)c2cc(F)c(N3CCC4(CC3)CC4)cc21,ATP luminescence,48 h,EC50,> 40 µM
COc1ccc(NC(=O)c2c(Nc3ccccc3)sc(C#N)c2NC(=O)CNc2ccc(C)cc2)cc1,SRB,"10 nM, 48 h",viability,88.3%
COc1cccc(-c2nc3ccc(C)cc3[nH]2)c1,MTT,48 h,IC50,26.9 µM
COc1ccc(NC(=O)c2c(Nc3ccccc3)sc(C#N)c2NC(=O)CNc2ccccc2Cl)cc1,SRB,"1 µM, 48 h",viability,77.2%
CCOC(=O)c1cn(CC)c2cc(N3CCC(C)CC3)c(F)cc2c1=O,ATP luminescence,48 h,EC50,> 40 µM
